Assay [1] can be described thus: Growth inhibition of Chinese hamster PC43-10 cells expressing reduced folate carrier incubated for 96 hrs by CellTiter-blue cell viability assay. The format is functional, cell-based. As to conditions: Cricetulus griseus, PC43-10, 96 h.
Assay [2] deals with R2. In words: Growth inhibition of Chinese hamster R2 cells deficient in reduced folate carrier and human folate receptor alpha incubated for 96 hrs by CellTiter-blue cell viability assay. The format is cell-based, Cricetulus griseus. As to conditions: R2, 96 h. (Alamar Blue is a resazurin reagent that responds to reducing activity.)
A short description of assay [3]: Growth inhibition of Chinese hamster RT16 cells expressing human folate receptor alpha incubated for 96 hrs by CellTiter-blue cell viability assay. The format is functional, cell-based. Conditions: Cricetulus griseus, RT16, 96 h.
Assay [4] is described as follows: Growth inhibition of Chinese hamster RT16 cells expressing human folate receptor alpha incubated for 96 hrs in presence of folic acid by CellTiter-blue cell viability assay. The format is functional, cell-based. As to conditions: Cricetulus griseus, RT16, 96 h.
Assay [5] has as its system R2. In words: Growth inhibition of Chinese hamster R2 cells expressing human PCFT incubated for 96 hrs by CellTiter-blue cell viability assay. Conditions: R2, 96 h. The format is functional, cell-based, Cricetulus griseus. The gist of the method:
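R2/hPCFT4 CHO cells maintained beforehand in folate-free RPMI 1640 with dialyzed FBS, 25 nM LCV and G418. Assay: ~2500–5000 cells/well in folate-free RPMI 1640 (pH 7.2) with 25 nM LCV, 10% dialyzed FBS, antibiotics and L-glutamine, over a range of drug concentrations.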

Assay [6] relates to KB. In words: Growth inhibition of human KB cells endogenously expressing RFC/FRalpha/PCFT incubated for 96 hrs by CellTiter-blue cell viability assay. The format is functional, cell-based.
Assay [7] has as its system KB. Kind of assay: Growth inhibition of human KB cells endogenously expressing RFC/FRalpha/PCFT in presence of folic acid incubated for 96 hrs by CellTiter-blue cell viability assay. The format is functional, cell-based.
Assay [8] concerns IGROV-1. In words: Growth inhibition of human IGROV1 cells endogenously expressing RFC/FRalpha/PCFT incubated for 96 hrs by CellTiter-blue cell viability assay. The format is functional, cell-based. As to conditions: IGROV-1, 96 h.
Assay [9] deals with IGROV-1. Kind of assay: Growth inhibition of human IGROV1 cells endogenously expressing RFC/FRalpha/PCFT in presence of folic acid incubated for 96 hrs by CellTiter-blue cell viability assay. The format is functional, cell-based. As to conditions: IGROV-1, 96 h.
Assay [10] concerns R2. In words: Growth inhibition of Chinese hamster R2 cells expressing empty vector control incubated for 96 hrs by CellTiter-blue cell viability assay. Conditions: Cricetulus griseus, R2, 96 h.
Assay [11] has as its system KB. In words: Inhibition of colony formation of human KB cells endogenously expressing RFC/FRalpha/PCFT incubated for 14 days by methylene blue staining based clonogenicty assay. The format is functional, cell-based. Conditions: 336 h.
Assay [12] has as its system KB. In words: Growth inhibition of human KB cells endogenously expressing RFC/FRalpha/PCFT in presence of 50 nM leucovorin incubated for 96 hrs by CellTiter-blue cell viability assay. The format is functional, cell-based. The gist of the method:
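KB cells in complete folate-free RPMI 1640 with 10% dialyzed FBS and LCV at 50 nM (versus the standard 2 nM), exposed to a range of antifolate concentrations for up to 96 h. Cell density read by CellTiter-blue fluorescence and normalized to drug-free cells. Representative data from experiments run in duplicate.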

Assay [13] addresses Folate receptor alpha (Homo sapiens) (UniProt P15328). The format is cell-based. Conditions: CHO.
For assay [14], the target named is T1, Trifunctional purine biosynthetic protein adenosine-3 (Homo sapiens, UniProt P22102).
T1 sequence (P22102 whole entry): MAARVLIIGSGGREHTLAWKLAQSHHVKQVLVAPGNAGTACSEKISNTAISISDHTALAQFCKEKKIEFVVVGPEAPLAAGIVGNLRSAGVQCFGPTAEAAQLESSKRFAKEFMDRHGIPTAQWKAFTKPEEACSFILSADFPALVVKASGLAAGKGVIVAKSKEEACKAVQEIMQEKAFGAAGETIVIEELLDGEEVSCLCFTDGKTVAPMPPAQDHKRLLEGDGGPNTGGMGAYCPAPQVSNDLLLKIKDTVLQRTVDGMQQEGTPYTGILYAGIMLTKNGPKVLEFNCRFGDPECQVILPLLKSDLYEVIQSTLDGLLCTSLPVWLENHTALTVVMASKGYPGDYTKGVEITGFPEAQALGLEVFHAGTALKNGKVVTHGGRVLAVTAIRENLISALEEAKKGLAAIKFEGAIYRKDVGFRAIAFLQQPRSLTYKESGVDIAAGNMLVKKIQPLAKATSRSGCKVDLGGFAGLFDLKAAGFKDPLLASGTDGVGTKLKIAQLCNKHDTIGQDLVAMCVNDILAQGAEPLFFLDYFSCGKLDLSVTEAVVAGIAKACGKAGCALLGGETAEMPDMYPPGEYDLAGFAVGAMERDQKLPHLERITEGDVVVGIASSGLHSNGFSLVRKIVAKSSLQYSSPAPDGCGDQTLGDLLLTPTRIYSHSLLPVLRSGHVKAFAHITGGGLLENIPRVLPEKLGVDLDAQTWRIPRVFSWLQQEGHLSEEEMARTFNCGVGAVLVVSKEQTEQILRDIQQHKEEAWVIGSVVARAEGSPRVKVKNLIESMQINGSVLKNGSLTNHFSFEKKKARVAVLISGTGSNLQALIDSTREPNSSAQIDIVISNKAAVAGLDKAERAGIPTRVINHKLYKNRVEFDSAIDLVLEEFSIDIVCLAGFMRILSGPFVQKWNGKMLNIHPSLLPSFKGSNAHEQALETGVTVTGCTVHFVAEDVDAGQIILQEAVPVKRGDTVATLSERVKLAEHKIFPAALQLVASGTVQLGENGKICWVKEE
In words: Inhibition of GARFTase in human IGROV1 cells assessed as reduction in [14C]glycine incorporation into [14C]formyl GAR incubated for 15 hrs in complete folate free RPMI medium in presence of 2 nM leucovorin. The format is cell-based, IGROV-1.

This passage reports IC50 and relative binding affinity (RBA) results from ChEMBL document CHEMBL2157949 (J Med Chem, 2012).

Folate receptor alpha (Homo sapiens), sequence (P15328 25-234 limits assumed): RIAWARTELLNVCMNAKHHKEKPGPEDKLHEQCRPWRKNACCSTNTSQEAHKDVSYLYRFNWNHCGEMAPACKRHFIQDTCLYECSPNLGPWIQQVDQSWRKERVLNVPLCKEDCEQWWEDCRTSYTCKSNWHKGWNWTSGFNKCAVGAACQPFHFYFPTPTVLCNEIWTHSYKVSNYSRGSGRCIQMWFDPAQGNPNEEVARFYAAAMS

Broadly, the IC50 is the point on the concentration scale where inhibition reaches its midpoint. As to `Nc1nc2[nH]c(CCC#Cc3ccc(C(=O)N[C@@H](CCC(=O)O)C(=O)O)s3)cc2c(=O)[nH]1`, the 50% inhibitory concentration (IC50) is greater than 1000 nM in assay [1]; greater than 1000 nM in the assay on R2 [2]; 12.1 nM in assay [3]; greater than 1000 nM in assay [4]; greater than 1000 nM in the assay with R2 [5]; greater than 1000 nM in the assay on KB [6]. The IC50 in the assay on KB [7], in the assay with IGROV-1 [8], in the assay on IGROV-1 [9] and in the assay with R2 [10] was greater than 1000 nM throughout.
Take `Nc1nc2[nH]c(CCCCc3ccsc3C(=O)N[C@@H](CCC(=O)O)C(=O)O)cc2c(=O)[nH]1`: the IC50 was greater than 1000 nM in assay [1]; greater than 1000 nM in the assay with R2 [2]; greater than 1000 nM in [3]; greater than 1000 nM in assay [4]; greater than 1000 nM in the assay with R2 [5]; 267 nM in the assay with KB [6]. Moreover, the IC50 in the assay on KB [7] and in the assay with R2 [10] was greater than 1000 nM throughout.
On to `Nc1nc2[nH]c(CCC#Cc3csc(C(=O)N[C@@H](CCC(=O)O)C(=O)O)c3)cc2c(=O)[nH]1`, for which the IC50 in assay [1] was greater than 1000 nM; in the assay with R2 [2], greater than 1000 nM; in assay [3], 13.5 nM; in assay [4] it was greater than 1000 nM; in the assay on R2 [5], greater than 1000 nM; in the assay on KB [6], greater than 1000 nM. Besides, the IC50 with KB [7], in the assay on IGROV-1 [8], in the assay with IGROV-1 [9] and with R2 [10] was greater than 1000 nM in each case.
For the compound `Nc1nc2[nH]c(CCC#Cc3cscc3C(=O)N[C@@H](CCC(=O)O)C(=O)O)cc2c(=O)[nH]1`, the IC50 (in assay [1]; with R2 [2]; in assay [3]; in assay [4]; with R2 [5]; with KB [6]) was greater than 1000 nM in each case. In addition, the IC50 in the assay with KB [7] and in the assay on R2 [10] was greater than 1000 nM each time.
In the case of `Nc1nc2[nH]c(CCC#Cc3sccc3C(=O)N[C@@H](CCC(=O)O)C(=O)O)cc2c(=O)[nH]1`, the half-inhibitory concentration (IC50) (in assay [1]; in the assay on R2 [2]; in [3]; in [4]; in the assay on R2 [5]; in the assay on KB [6]) was greater than 1000 nM each time. For the same compound, the IC50 in the assay on KB [7] and in the assay on R2 [10] was greater than 1000 nM throughout.
Regarding `Nc1nc2[nH]c(CCC#Cc3ccsc3C(=O)N[C@@H](CCC(=O)O)C(=O)O)cc2c(=O)[nH]1`, the IC50 (in assay [1]; in the assay with R2 [2]; in [3]; in assay [4]; in the assay on R2 [5]; in the assay with KB [6]) was greater than 1000 nM each time. In addition, the IC50 in the assay on KB [7] and in the assay on R2 [10] was greater than 1000 nM throughout.
`Nc1nc2[nH]c(CCCc3ccc(C(=O)N[C@@H](CCC(=O)O)C(=O)O)s3)cc2c(=O)[nH]1`: the IC50 in assay [1] is 101 nM; in [4], greater than 1000 nM; in the assay on KB [7], greater than 1000 nM; in the assay with IGROV-1 [9], greater than 1000 nM; with R2 [10] it was 288 nM.
`Nc1nc2[nH]c(CCCCc3ccc(C(=O)N[C@@H](CCC(=O)O)C(=O)O)s3)cc2c(=O)[nH]1`: the half-maximal inhibitory concentration (IC50) with KB [11] is 0.2 nM; in the assay with KB [12], 2.2 nM; in [14], 3.46 nM; in [1], greater than 1000 nM; in the assay on R2 [2], greater than 1000 nM; in assay [4], greater than 1000 nM. Also, the IC50 with KB [7], in the assay on IGROV-1 [9] and with R2 [10] was greater than 1000 nM throughout. In assay [13], this compound registered a relative binding affinity (RBA) greater than 1.
With `Nc1nc2[nH]c(CCC#Cc3cc(C(=O)N[C@@H](CCC(=O)O)C(=O)O)cs3)cc2c(=O)[nH]1`, the half-inhibitory concentration (IC50) in assay [1] is greater than 1000 nM; in the assay with R2 [2], greater than 1000 nM; in assay [3], 8.26 nM; in [4] it was greater than 1000 nM; with R2 [5] it was greater than 1000 nM; with KB [6], greater than 1000 nM. The IC50 in the assay with KB [7], in the assay on IGROV-1 [8], in the assay with IGROV-1 [9] and in the assay on R2 [10] was greater than 1000 nM each time.
Consider `Nc1nc2[nH]c(CCCCc3sccc3C(=O)N[C@@H](CCC(=O)O)C(=O)O)cc2c(=O)[nH]1`, for which the IC50 in [1] is greater than 1000 nM; in the assay on R2 [2] it was greater than 1000 nM; in assay [3], greater than 1000 nM; in assay [4] it was greater than 1000 nM; in the assay on R2 [5] it was greater than 1000 nM; in the assay with KB [6] it was 171 nM. Also, the concentration for half-maximal inhibition (IC50) in the assay with KB [7] and with R2 [10] was greater than 1000 nM throughout.
For `Nc1nc2[nH]c(CCCCc3cscc3C(=O)N[C@@H](CCC(=O)O)C(=O)O)cc2c(=O)[nH]1`, the IC50 in assay [1] was greater than 1000 nM; in the assay with R2 [2] it was greater than 1000 nM; in assay [3] it was 147 nM; in [4], greater than 1000 nM; with R2 [5] it was greater than 1000 nM; in the assay on KB [6] it was 35.3 nM. The IC50 with KB [7] is greater than 1000 nM; in the assay on IGROV-1 [8] it was 103 nM; with IGROV-1 [9], greater than 1000 nM; with R2 [10], greater than 1000 nM.
